Laboratory results: PMC3038628 (Journal of molecular biology, 2010)
Substitutions are numbered along the chain they refer to. Names may count otherwise.

B1: V206A: α-TTP mutant, Val206 to Ala (protein, UniProt P49638 1-278, looked up, variant V206A)
Alpha-tocopherol transfer …: MAEARSQPSAGPQLNALPDHSPLLQPGLAALRRRAREAGVPLAPLPLTDSFLLRFLRARDFDLDLAWRLLKNYYKWRAECPEISADLHPRSIIGLLKAGYHGVLRSRDPTGSKVLIYRIAHWDPKVFTAYDVFRVSLITSELIVQEVETQRNGIKAIFDLEGWQFSHAFQITPSVAKKIAAVLTDSFPLKVRGIHLINEPVIFHAAFSMIKPFLTEKIKERIHMHGNNYKQSLLQHFPDILPLEYGGEEFSMEDICQEWTNFIMKSEDYLSSISESIQ
B2: K217A: α-TTP mutant, surface Lys217 (helix A11) to Ala (protein, UniProt P49638 1-278, looked up, variant K217A)
Alpha-tocopherol transfer …: B1 Alpha-tocopherol transfer … with A206V, K217A
B3: I202D/M209D: α-TTP double mutant (protein, UniProt P49638 1-278, looked up, variant I202D M209D)
Alpha-tocopherol transfer …: B1 Alpha-tocopherol transfer … with I202D, A206V, M209D
B4: F169D: α-TTP mutant, Phe169 to Asp (helix A8) (protein, UniProt P49638 1-278, looked up, variant F169D)
Alpha-tocopherol transfer …: B1 Alpha-tocopherol transfer … with F169D, A206V
B5: F165A: α-TTP mutant, Phe165 to Ala (protein, UniProt P49638 1-278, looked up, variant F165A)
Alpha-tocopherol transfer …: B1 Alpha-tocopherol transfer … with F165A, A206V
B6: M209D: α-TTP mutant, Met209 to Asp (helix A10) (protein, UniProt P49638 1-278, looked up, variant M209D)
Alpha-tocopherol transfer …: B1 Alpha-tocopherol transfer … with A206V, M209D
B7: F165D: α-TTP mutant, Phe165 to Asp (helix A8) (protein, UniProt P49638 1-278, looked up, variant F165D)
Alpha-tocopherol transfer …: B1 Alpha-tocopherol transfer … with F165D, A206V

Legend:
[1] = FRET assay of NBD-Toc transfer from α-TTP variants to SUVs; type: biochemical; conditions: for Rate of NBD-Toc transfer to SUV, Rate: PC vesicles, 0.225 μM NBD-Toc, 2 μM α-TTP, 100 μM vesicles, room temperature; for Rate of NBD-Toc transfer to SUV, Rate^mut/Rate^wt: relative to wild type; for Reduction of rate of transfer to SUVs: reduction relative to wild type
Outline: (§1)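 Each protein (4 μM) was preloaded with 0.45 μM NBD-Toc for 15 min in SET buffer (pH 7.4). It was then stopped-flow mixed at room temperature with 200 μM acceptor vesicles of 97% liver PC and 3% TRITC-PE (finals 0.225 μM, 2 μM, 100 μM). Vesicles were sonicated SUVs (~60 nm) or extruded LUVs (150 nm). NBD quench was normalised to initial fluorescence and fitted single-exponentially.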

[2] = FRET assay of NBD-Toc transfer from α-TTP variants to LUVs; type: biochemical; conditions: for Rate of NBD-Toc transfer to LUV, Rate: PC vesicles, 0.225 μM NBD-Toc, 2 μM α-TTP, 100 μM vesicles, room temperature; for Rate of NBD-Toc transfer to LUV, Rate^mut/Rate^wt: relative to wild type
Outline: as §1

[3] = Dual polarization interferometry of protein adsorption to immobilized bilayer; type: binding; conditions: for Ads^mut/Ads^wt (0.50 μM injection): 0.50 μM protein injection; for Ads^mut/Ads^wt (1.0 μM injection): 1.0 μM protein injection; for Adsorption/binding to immobilized bilayers by DPI, % of wild type: injection concentration not stated; for Fold change in affinity: relative to wild type
Outline: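 Recombinant α-TTP (E. coli BL21(DE3), glutathione affinity, thrombin-cleaved) was dialysed 1 h at 4 °C into pH 7.4 phosphate/137 mM NaCl buffer. It was injected at 25 μl/min for 8 min over a 90:10 DOPC:DOPS bilayer on a silicon oxynitride chip at 20 °C. Adsorbed mass was measured at 0.5 and 1.0 μM in quadruplicate, two channels each. Kd came from fitting Bmax against concentration.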

[4] = Filtration; type: binding; conditions: compared with wild type
Outline: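 Recombinant α-TTP (31.5 μg) was incubated with increasing concentrations of sonicated SUVs or extruded 150 nm LUVs in SET buffer for 30 min at room temperature. Mixtures were spun through 100 kDa-cutoff filters at 10,000g for 20 min to separate vesicle-bound from free protein. Protein was resolved on gels, stained with colloidal Coomassie and quantified by band densitometry.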

[5] = tested on: HepG2 cells; experiment: α-TTP-induced secretion of NBD-tocopherol from cultured hepatocytes; type: cell-based, Human; conditions: transiently transfected HepG2; NBD-Toc fluorescence
Outline: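 HepG2/C3A cells on collagen-coated coverslips (DMEM, 10% FBS) were transiently transfected with α-TTP variants in pcDNA3.1, with mock controls. At 30 h they received 5 μM lipoprotein-complexed NBD-tocopherol for 16–18 h at 37 °C, then 4 h in normal medium for secretion. Cells were fixed, permeabilised and DAPI-stained. NBD fluorescence was imaged at 40× over >14 fields per slide, normalised to cell number; expression was checked by Western blot.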

| Molecule | Rate of NBD-Toc transfer to SUV, Rate [1] [s⁻¹] | Rate of NBD-Toc transfer to SUV, Rate^mut/Rate^wt [1] [%] | Rate of NBD-Toc transfer to LUV, Rate [2] [s⁻¹] | Rate of NBD-Toc transfer to LUV, Rate^mut/Rate^wt [2] [%] | Ads^mut/Ads^wt (0.50 μM injection) [3] | Ads^mut/Ads^wt (1.0 μM injection) [3] | Vesicle binding to SUVs (in words) [4] | Adsorption/binding to immobilized bilayers by DPI, % of wild type [3] [%] | Binding to immobilized bilayers, % of WT ([3]; printed "for LUVs") [%] | Binding to immobilized bilayers, % of WT ([3]; printed "for SUVs") [%] | Fold change in affinity [3] | Inhibition of tocopherol secretion as compared to the wild-type TTP [5] [fold] | Reduction of rate of transfer to SUVs [1] [%] |
| --- | --- | --- | --- | --- | --- | --- | --- | --- | --- | --- | --- | --- | --- |
| B1 | 0.154 ± 0.012 | 121 | 0.016 ± 0.002 | 100 | 0.93 | 1.14 | – | – | – | – | – | – | – |
| B2 | 0.130 ± 0.011 | 102 | 0.010 ± 0.004 | 62 | 1.71 | 1.80 | essentially indistinguishable | 171 | 180 | 171 | – | – | – |
| B3 | – | 11 | 0.008 ± 0.003 | 50 | 0.13 | 0.07 | – | – | – | – | 10.9 | – | – |
| B4 | 0.015 ± 0.002 | 12 | – | 0 | 0.18 | 0.23 | – | – | – | – | 14.3 | 5 | 88 |
| B5 | 0.037 ± 0.002 | 29 | 0.005 ± 0.002 | 34 | 0.37 | 0.45 | diminished vesicle binding | – | – | – | 5.1 | – | 71 |
| B6 | 0.047 ± 0.004 | 37 | 0.013 ± 0.001 | 81 | 0.39 | 0.42 | – | – | – | – | 1.2 | – | 63 |
| B7 | 0.013 ± 0.001 | 10 | 0.009 ± 0.005 | 56 | 0.11 | 0.19 | diminished vesicle binding | 11 | – | – | 12.2 | – | 90 |
